Results on one molecule are retold here after ChEMBL document CHEMBL3526115, “Differences in the pharmacokinetics of 4-amino-3-chlorophenyl hydrogen sulfate, a metabolite of resatorvid, in rats and dogs” (Drug Metab Dispos, 2012).

A short description of series [1]: AUC infinity in Crj:CD(SD)IGS rat at 0.5 mg/kg, iv administered as bolus dose by HPLC-based liquid scintillation counting analysis. Type of series: ADME, organism-based. Details: time infinity, dose 0.5 mg/kg, route intravenous. The conditions noted are these: plasma. In outline:
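Male Crj:CD(SD)IGS rats (285–324 g, 8 weeks) were given [14C]M-III in saline (0.5 mg/ml) as an IV bolus of 0.5 mg–2.6 MBq/kg. Tail-vein blood was sampled from 5 min to 24 h to give heparinized plasma. After acetonitrile deproteinization, samples went through HPLC with fraction collection and scintillation counting. AUCinf = AUClast + Clast/kel, with terminal kel from linear regression; n = 3.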

The nature of series [2]: In vivo plasma protein binding in Beagle dog at 0.5 mg/kg, iv administered as bolus dose by ultrafiltration method. In kind it is ADME, organism-based, Canis lupus familiaris. Further details: dose 0.5 mg/kg, route intravenous. Conditions: read-out: PPB (converted). In outline:
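Plasma was taken from beagle dogs 24 h after a 0.5 mg/kg iv bolus of [14C]M-III (cephalic vein). Binding was determined by ultrafiltration (1500g, 37°C, 10 min), with 14C measured in plasma and filtrate.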

Series [3] in a line: Unbound fraction in Crj:CD(SD)IGS rat plasma at 0.125 mg/hr, iv administered as continuous infusion by ultrafiltration method. Type of series: ADME, organism-based. In a few lines: (§1)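 Rats received a continuous iv infusion of [14C]M-III at 0.125 mg/rat/h, with probenecid co-infused at 16, 31 or 62 mg/h/kg or vehicle alone, for 5 h. Arterial plasma was sampled during infusion. CLtot = infusion rate / steady-state plasma M-III (120–180 min). Unbound fraction was measured by ultrafiltration of 5-h plasma (10,000 MWCO, 1500g, 37°C, 10 min). CLint = CLtot / unbound ratio.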

In series [4] the test system is Rattus norvegicus. Put plainly: Intrinsic total body clearance in Crj:CD(SD)IGS rat at 0.125 mg/hr, iv administered as continuous infusion by HPLC based liquid scintillation counting analysis in presence of 62 mg/hr/kg probenecid. In kind it is ADME, organism-based. Conditions: in vivo. In a few lines:
as §1

Series [5] in a line: In vitro plasma protein binding in rat at 0.5 ug/ml by ultrafiltration method. Type of series: ADME, cell-free. The conditions noted are these: read-out: PPB (converted). In a few lines: (§2)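 [14C]M-III in saline was added to rat or dog plasma at final 0.5, 5 and 50 µg/ml. Plasma was ultrafiltered by centrifugation at 1500g and 37°C for 10 min, and 14C was measured in plasma and filtrate. Mean ± S.D., n = 3.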

Series [6] is described as follows: AUC infinity in Beagle dog at 0.5 mg/kg, iv administered as bolus dose by HPLC-based liquid scintillation counting analysis. In kind it is ADME, organism-based, Canis lupus familiaris. Conditions: plasma. Further details: time infinity, dose 0.5 mg/kg, route intravenous. In outline: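 Male beagles (7.4–10.0 kg) got a single IV injection of [14C]M-III in saline (2.5 mg/ml), 0.5 mg–1.0 MBq/kg. Cephalic-vein blood was taken from 5 min to 168 h and spun for heparinized plasma. Plasma was deproteinized with acetonitrile, run on reverse-phase HPLC and collected as 1-min fractions counted by LSC. AUCinf = AUClast + Clast/kel; n = 3.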

A short description of series [7]: Drug recovery in Beagle dog urine at 0.5 mg/kg, iv administered as bolus dose measured from 0 to 168 hrs by HPLC-based liquid scintillation counting analysis. Details: dose 0.5 mg/kg, route intravenous. The conditions noted are these: read-out: Drug recovery. Type of series: ADME, organism-based, Canis lupus familiaris. In outline:
(§3)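 After a 0.5 mg/kg iv bolus of [14C]M-III, urine was collected 0–24 h (rat) or 0–168 h (dog) and injected directly onto HPLC with fraction collection and scintillation counting. M-III in urine was derived from the urinary 14C excretion ratio and the [14C]M-III composition. CLrenal = urinary M-III amount / AUC0–24 h (rat) or AUC0–168 h (dog). Unbound CLrenal = CLrenal / free fraction.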

A short description of series [8]: Ratio of drug level in kidney cortex to plasma in Beagle dog at 0.5 mg/kg, iv administered as bolus dose by HPLC-based liquid scintillation counting analysis. Type of series: ADME, organism-based, Canis lupus familiaris. Details: dose 0.5 mg/kg, route intravenous. In a few lines: (§4)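 Rats received [14C]M-III in saline by continuous jugular-vein infusion for 4 h (0.5 mg/rat/h per methods; 0.25 mg/h in legend), then aortic blood and kidneys were collected. Dogs received a 0.5 mg/kg iv bolus, with blood and kidneys (cortex and medulla separated) collected at 24 h. 14C was measured in tissue homogenates and plasma as a tissue/plasma ratio. Rat n = 3, dog n = 2.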

In series [9] the test system is Canis familiaris. In words: Unbound renal clearance in Beagle dog at 0.5 mg/kg, iv administered as bolus dose measured from 0 to 168 hrs by HPLC-based liquid scintillation counting analysis. Type of series: ADME, organism-based, Canis lupus familiaris, Kidney. Details: dose 0.5 mg/kg, route intravenous. Conditions: in vivo. In a few lines:
as §3

Series [10] is described as follows: In vivo plasma protein binding in Crj:CD(SD)IGS rat at 0.125 mg/hr, iv administered as continuous infusion by ultrafiltration method in presence of 16 mg/hr/kg probenecid. Type of series: ADME, organism-based. The conditions noted are these: with probenecid 16 mg/hr/kg, read-out: PPB (converted). In a few lines: as §1
Series [11] can be described thus: Apparent volume of distribution in Crj:CD(SD)IGS rat at 0.5 mg/kg, iv administered as bolus dose by HPLC-based liquid scintillation counting analysis. Type of series: ADME, organism-based. Details: dose 0.5 mg/kg, route intravenous. Conditions: in vivo, read-out: Vd(app). In outline:
(§5)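 [14C]M-III in saline given as a single iv bolus at 0.5 mg/kg to male rats (tail-vein blood, 5 min–24 h) or male beagle dogs (cephalic-vein blood, 5 min–168 h). Heparinized plasma counted for radioactivity; M-III quantified by HPLC with fraction collection and liquid scintillation counting. C5 min read directly; terminal t1/2 by linear regression, kel = ln2/t1/2, Vd = dose/back-extrapolated C0, CLtot = dose/AUCinf. Mean ± S.D., n = 3.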

A short description of series [12]: Renal clearance in Beagle dog at 0.5 mg/kg, iv administered as bolus dose measured from 0 to 168 hrs by HPLC-based liquid scintillation counting analysis. Type of series: ADME, organism-based, Canis lupus familiaris, Kidney. Further details: dose 0.5 mg/kg, route intravenous. Conditions: in vivo. In a few lines: as §3
A short description of series [13]: Total body clearance in Beagle dog at 0.5 mg/kg, iv administered as bolus dose by HPLC-based liquid scintillation counting analysis. Type of series: ADME, organism-based, Canis lupus familiaris. Further details: dose 0.5 mg/kg, route intravenous. The conditions noted are these: in vivo. In outline: as §5
The nature of series [14]: Ratio of drug level in kidney medulla to plasma in Beagle dog at 0.5 mg/kg, iv administered as bolus dose by HPLC-based liquid scintillation counting analysis. Details: dose 0.5 mg/kg, route intravenous. In kind it is ADME, organism-based, Canis lupus familiaris. In outline:
as §4

The test system of series [15] is Plasma. Put plainly: Plasma concentration in Beagle dog at 0.5 mg/kg, iv administered as bolus dose by HPLC based liquid scintillation counting analysis. Type of series: ADME, organism-based, Canis lupus familiaris. Further details: dose 0.5 mg/kg, route intravenous. The conditions noted are these: in vivo.
A short description of series [16]: Drug excretion in Crj:CD(SD)IGS rat feces assessed as excretion ratio of [14C] at 0.5 mg/kg, iv administered as bolus dose measured from 0 to 24 hrs by HPLC-based liquid scintillation counting analysis. The conditions noted are these: in vivo. In kind it is ADME, organism-based. Details: dose 0.5 mg/kg, route intravenous. In outline: (§6)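 Male rats in metabolic cages with urine/feces separator, or beagle dogs, after a 0.5 mg/kg iv bolus of [14C]M-III in saline. Radioactivity in urine and feces collected 0–24 h (rats) or 0–168 h (dogs) was counted and expressed as percent of dose. Mean ± S.D., n = 3.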

Series [17] is described as follows: Total body clearance in Crj:CD(SD)IGS rat at 0.125 mg/hr, iv administered as continuous infusion by HPLC based liquid scintillation counting analysis in presence of 16 mg/hr/kg probenecid. In kind it is ADME, organism-based. Conditions: in vivo, with probenecid 16 mg/hr/kg. In a few lines:
as §1

Series [18] is described as follows: In vitro plasma protein binding in dog at 50 ug/ml by ultrafiltration method. Type of series: ADME, cell-free, Canis lupus familiaris. Conditions: read-out: PPB (converted). In a few lines: as §2
A short description of series [19]: Drug excretion in Beagle dog feces assessed as excretion ratio of [14C] at 0.5 mg/kg, iv administered as bolus dose measured from 0 to 168 hrs by HPLC-based liquid scintillation counting analysis. Type of series: ADME, organism-based, Canis lupus familiaris. Details: dose 0.5 mg/kg, route intravenous. The conditions noted are these: in vivo. In a few lines:
as §6

Series [20] is described as follows: In vivo plasma protein binding in Crj:CD(SD)IGS rat at 0.125 mg/hr, iv administered as continuous infusion by ultrafiltration method. Type of series: ADME, organism-based. The conditions noted are these: read-out: PPB (converted). In a few lines:
as §1

SMILES strings stand for the structures.

As to `N[14c]1[14cH][14cH][14c](OS(=O)(=O)O)[14cH][14c]1Cl`, the AUC(0-inf) in series [1] was 0.802 µg·h/mL; in series [6], 596 µg·h/mL. Also, the fraction unbound in series [2] is 0.08; in series [3], 0.088; in series [10], 0.078; in series [20], 0.088. Further, in series [4], the CL was 563 mL/h/kg. Further, the fraction unbound at 0.5 ug/ml in series [5] was 0.075. The dose excreted in series [7] amounted to 19.5%. Besides, the Kp stood at 0.1 in series [8] and 0.2 in series [14]. Further, the CL free in [9] was 3.51 mL/h/kg. Further, the Vd in [11] is 0.14 L/kg. In addition, the CL renal in series [12] is 0.281 mL/h/kg. In addition, the clearance in series [13] is 0.884 mL/h/kg; in series [17] it was 267 mL/h/kg. This molecule also registered a Cp in series [15] of 2500 ng/mL. Moreover, the results for the Drug excretion in series [16] and in [19] were 10.3% and 7.7%, respectively. The fraction unbound at 50 ug/ml in [18] is 0.154.

For orientation: AUC(0-inf) means total exposure, with the tail of the curve extrapolated. Higher therefore signals high exposure. What is called Kp is tissue or fluid exposure divided by exposure in the circulation. One may read the clearance as the volume of plasma or blood freed of the substance per unit of time.
